The term IC50 denotes the concentration that gives 50% inhibition.

The record followed here is paper PMC10464598 (RSC Advances, 2023).

urease, sequence (P07374 whole entry, looked up): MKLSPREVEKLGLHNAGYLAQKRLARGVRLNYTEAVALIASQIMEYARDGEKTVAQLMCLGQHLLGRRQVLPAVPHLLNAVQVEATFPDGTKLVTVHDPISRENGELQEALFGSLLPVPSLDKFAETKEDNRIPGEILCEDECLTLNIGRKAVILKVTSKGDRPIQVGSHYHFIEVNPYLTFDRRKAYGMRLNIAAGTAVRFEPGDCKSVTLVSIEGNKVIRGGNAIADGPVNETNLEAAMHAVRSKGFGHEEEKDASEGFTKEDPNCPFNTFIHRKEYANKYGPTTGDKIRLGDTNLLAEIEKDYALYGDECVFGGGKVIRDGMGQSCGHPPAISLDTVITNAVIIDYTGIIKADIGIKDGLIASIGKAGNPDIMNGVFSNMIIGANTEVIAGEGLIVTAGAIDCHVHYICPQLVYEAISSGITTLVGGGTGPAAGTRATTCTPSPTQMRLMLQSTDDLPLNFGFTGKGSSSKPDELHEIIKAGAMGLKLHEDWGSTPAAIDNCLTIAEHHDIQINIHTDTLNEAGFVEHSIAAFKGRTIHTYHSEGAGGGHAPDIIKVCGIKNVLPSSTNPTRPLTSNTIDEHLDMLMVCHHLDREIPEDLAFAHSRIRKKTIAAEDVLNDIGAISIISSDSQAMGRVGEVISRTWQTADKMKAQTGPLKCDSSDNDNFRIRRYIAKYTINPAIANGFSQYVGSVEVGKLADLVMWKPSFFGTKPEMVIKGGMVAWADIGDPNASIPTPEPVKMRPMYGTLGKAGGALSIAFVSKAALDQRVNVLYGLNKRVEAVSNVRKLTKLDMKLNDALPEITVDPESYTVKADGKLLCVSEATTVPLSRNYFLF

The assay addresses urease (Canavalia ensiformis, UniProt P07374). Put plainly: Urease inhibition assay. The assay is classed as biochemical. The gist of the method:
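Test compound was preincubated with urease (enzyme solution 5 U ml−1) in buffer for 10 min at 37 °C. Alkaline and phenolic reagents were then added, and absorbance was read at 625 nm. Thiourea served as the standard inhibitor. Assays were run in triplicate. % inhibition = (A control − A sample)/A control × 100. IC50 was obtained by non-linear regression of % inhibition against concentration.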
`COc1ccc(-c2nnc(C(C)c3ccc(-c4ccccc4)c(F)c3)o2)c(F)c1` (stereo not drawn) [Compound 22, 2-(2-Fluoro-4-methoxyphenyl)-5-(1-(2-fluoro-[1,1′-biphenyl]-4-yl)ethyl)-1,3,4-oxadiazole] came in with an IC50 of 31 ± 1.4 µM.
The result for `CSc1ccc(-c2nnc(C(C)c3ccc(-c4ccccc4)c(F)c3)o2)cc1` (stereo not drawn) [Compound 27, 2-(1-(2-Fluoro-[1,1′-biphenyl]-4-yl)ethyl)-5-(4-(methylthio)phenyl)-1,3,4-oxadiazole] reads 34 ± 2.4 µM; that for `COc1ccccc1-c1nnc(C(C)c2ccc(-c3ccccc3)c(F)c2)o1` (stereo not drawn) [Compound 20, 2-(1-(2-Fluoro-[1,1′-biphenyl]-4-yl)ethyl)-5-(2-methoxyphenyl)-1,3,4-oxadiazole], 12 ± 0.9 µM.
Compound `COc1ccc(OC)c(-c2nnc(C(C)c3ccc(-c4ccccc4)c(F)c3)o2)c1` (stereo not drawn) [Compound 25, 2-(2,5-Dimethoxyphenyl)-5-(1-(2-fluoro-[1,1′-biphenyl]-4-yl)ethyl)-1,3,4-oxadiazole] displayed an IC50 of 35 ± 1.5 µM.
Next, `CCOc1cc(-c2nnc(C(C)c3ccc(-c4ccccc4)c(F)c3)o2)ccc1OC` (stereo not drawn) [Compound 14, 2-(3-Ethoxy-4-methoxyphenyl)-5-(1-(2-fluoro-[1,1′-biphenyl]-4-yl)ethyl)-1,3,4-oxadiazole]: 35 ± 1.2 µM; `CC(c1ccc(-c2ccccc2)c(F)c1)c1nnc(-c2cccc(O)c2O)o1` (stereo not drawn) [Compound 31, 3-(5-(1-(2-Fluoro-[1,1′-biphenyl]-4-yl)ethyl)-1,3,4-oxadiazol-2-yl)benzene-1,2-diol]: 15 ± 0.3 µM.
`CC(c1ccc(-c2ccccc2)c(F)c1)c1nnc(-c2ccc(-c3ccccc3)c(F)c2)o1` (stereo not drawn) [Compound 29, 2-(2-Fluoro-[1,1′-biphenyl]-4-yl)-5-(1-(2-fluoro-[1,1′-biphenyl]-4-yl)ethyl)-1,3,4-oxadiazole] returned an IC50 of 41 ± 1.4 µM.
On to `CC(c1ccc(-c2ccccc2)c(F)c1)c1nnc(-c2ccc(O)c(Br)c2)o1` (stereo not drawn) [Compound 28, 2-Bromo-4-(5-(1-(2-fluoro-[1,1′-biphenyl]-4-yl)ethyl)-1,3,4-oxadiazol-2-yl)phenol], for which inhibition was half-maximal at 14 ± 0.3 µM (IC50).
The result for `CC(c1ccc(-c2ccccc2)c(F)c1)c1nnc(-c2ccccc2N)o1` (stereo not drawn) [Compound 7, 2-(5-(1-(2-Fluoro-[1,1′-biphenyl]-4-yl)ethyl)-1,3,4-oxadiazol-2-yl) aniline] reads 16 ± 0.1 µM.
The result for `CC(c1ccc(-c2ccccc2)c(F)c1)c1nnc(-c2ccc([N+](=O)[O-])cc2)o1` (stereo not drawn) [Compound 16, 2-(1-(2-Fluoro-[1,1′-biphenyl]-4-yl)ethyl)-5-(4-nitrophenyl)-1,3,4-oxadiazole] reads 13 ± 0.2 µM; that for `CC(c1ccc(-c2ccccc2)c(F)c1)c1nnc(-c2cccc(C(F)(F)F)c2)o1` (stereo not drawn) [Compound 26, 2-(1-(2-Fluoro-[1,1′-biphenyl]-4-yl)ethyl)-5-(3-(trifluoromethyl)phenyl)-1,3,4-oxadiazole], 12 ± 0.1 µM.
Next, `COc1ccc(Br)cc1-c1nnc(C(C)c2ccc(-c3ccccc3)c(F)c2)o1` (stereo not drawn) [Compound 9, 2-(5-Bromo-2-methoxyphenyl)-5-(1-(2-fluoro-[1,1′-biphenyl]-4-yl)ethyl)-1,3,4-oxadiazole]: 72 ± 1.2 µM; `CC(c1ccc(-c2ccccc2)c(F)c1)c1nnc(-c2cc([N+](=O)[O-])ccc2Cl)o1` (stereo not drawn) [Compound 11, 2-(2-Chloro-5-nitrophenyl)-5-(1-(2-fluoro-[1,1′-biphenyl]-4-yl)ethyl)-1,3,4-oxadiazole]: 41 ± 1.2 µM.
`COc1cc(-c2nnc(C(C)c3ccc(-c4ccccc4)c(F)c3)o2)ccc1Oc1ccccc1` (stereo not drawn) [Compound 19, 2-(1-(2-Fluoro-[1,1′-biphenyl]-4-yl)ethyl)-5-(3-methoxy-4-phenoxyphenyl)-1,3,4-oxadiazole] returned an IC50 of 16 ± 0.3 µM.
As for `CC(c1ccc(-c2ccccc2)c(F)c1)c1nnc(-c2cccc([N+](=O)[O-])c2)o1` (stereo not drawn) [Compound 8, 2-(1-(2-Fluoro-[1,1′-biphenyl]-4-yl)ethyl)-5-(3-nitrophenyl)-1,3,4-oxadiazole], the IC50 came out at 41 ± 1.2 µM.
In turn, `CC(c1ccc(-c2ccccc2)c(F)c1)c1nnc(-c2ccc(Br)cc2)o1` (stereo not drawn) [Compound 21, 2-(4-Bromophenyl)-5-(1-(2-fluoro-[1,1′-biphenyl]-4-yl)ethyl)-1,3,4-oxadiazole] registered an IC50 of 13 ± 0.2 µM.
Next, `CC(c1ccc(-c2ccccc2)c(F)c1)c1nnc(-c2cccc3ccccc23)o1` (stereo not drawn) [Compound 5, 2-(1-(2-Fluoro-[1,1′-biphenyl]-4-yl)ethyl)-5-(naphthalen-1-yl)-1,3,4-oxadiazole]: 39 ± 1.2 µM; `CC(c1ccc(-c2ccccc2)c(F)c1)c1nnc(-c2ccc(O)c(O)c2O)o1` (stereo not drawn) [Compound 6, 4-(5-(1-(2-Fluoro-[1,1′-biphenyl]-4-yl)ethyl)-1,3,4-oxadiazol-2-yl) benzene-1,2,3-triol]: 20 ± 0.5 µM; `Cc1ccc(-c2nnc(C(C)c3ccc(-c4ccccc4)c(F)c3)o2)s1` (stereo not drawn) [Compound 30, 2-(1-(2-Fluoro-[1,1′-biphenyl]-4-yl)ethyl)-5-(5-methylthiophen-2-yl)-1,3,4-oxadiazole]: 12 ± 0.1 µM.
Compound `COc1ccc(-c2nnc(C(C)c3ccc(-c4ccccc4)c(F)c3)o2)c(Cl)c1OC` (stereo not drawn) [Compound 17, 2-(2-Chloro-3,4-dimethoxyphenyl)-5-(1-(2-fluoro-[1,1′-biphenyl]-4-yl)ethyl)-1,3,4-oxadiazole] yielded an IC50 of 36 ± 1.2 µM.
`CCOc1ccc(-c2nnc(C(C)c3ccc(-c4ccccc4)c(F)c3)o2)c(OC)c1` (stereo not drawn) [Compound 12, 2-(4-Ethoxy-2-methoxyphenyl)-5-(1-(2-fluoro-[1,1′-biphenyl]-4-yl)ethyl)-1,3,4-oxadiazole]: the concentration for half-maximal inhibition (IC50) was found to be 74 ± 1.3 µM.
`COc1ccc(-c2nnc(C(C)c3ccc(-c4ccccc4)c(F)c3)o2)c(OC)c1OC` (stereo not drawn) [Compound 10, 2-(2,3,4-Trimethoxyphenyl)-5-(1-(2-fluoro-[1,1′-biphenyl]-4-yl)ethyl)-1,3,4-oxadiazole]: the IC50 came out at 20 ± 0.5 µM.
For the compound `COc1cccc(OC)c1-c1nnc(C(C)c2ccc(-c3ccccc3)c(F)c2)o1` (stereo not drawn) [Compound 15, 2-(2,6-Dimethoxyphenyl)-5-(1-(2-fluoro-[1,1′-biphenyl]-4-yl)ethyl)-1,3,4-oxadiazole], the IC50 amounted to 31 ± 1.2 µM.
The result for `COc1cc(-c2nnc(C(C)c3ccc(-c4ccccc4)c(F)c3)o2)cc(OC)c1Br` (stereo not drawn) [Compound 23, 2-(4-Bromo-3,5-dimethoxyphenyl)-5-(1-(2-fluoro-[1,1′-biphenyl]-4-yl)ethyl)-1,3,4-oxadiazole] reads 37 ± 1.4 µM; that for `CC(c1ccc(-c2ccccc2)c(F)c1)c1nnc(-c2ccc(Br)cc2F)o1` (stereo not drawn) [Compound 24, 2-(4-Bromo-2-fluorophenyl)-5-(1-(2-fluoro-[1,1′-biphenyl]-4-yl)ethyl)-1,3,4-oxadiazole], 13 ± 0.1 µM; that for `COc1cc(-c2nnc(C(C)c3ccc(-c4ccccc4)c(F)c3)o2)ccc1F` (stereo not drawn) [Compound 13, 2-(4-Fluoro-3-methoxyphenyl)-5-(1-(2-fluoro-[1,1′-biphenyl]-4-yl)ethyl)-1,3,4-oxadiazole], 16 ± 0.9 µM.
The result for `CC(c1ccc(-c2ccccc2)c(F)c1)c1nnc(-c2ccccc2[N+](=O)[O-])o1` (stereo not drawn) [Compound 32, 2-(1-(2-Fluoro-[1,1′-biphenyl]-4-yl)ethyl)-5-(2-nitrophenyl)-1,3,4-oxadiazole] reads 15 ± 0.3 µM.
